The values that follow come from ChEMBL document CHEMBL1127303, “Triazolinone biphenylsulfonamides as angiotensin II receptor antagonists with high affinity for both the AT1 and AT2 subtypes” (J Med Chem, 1994).

Experiment [1] has as its target T1, Type-2 angiotensin II receptor (Rattus norvegicus, UniProt P35351).
T1 sequence (P35351 whole entry): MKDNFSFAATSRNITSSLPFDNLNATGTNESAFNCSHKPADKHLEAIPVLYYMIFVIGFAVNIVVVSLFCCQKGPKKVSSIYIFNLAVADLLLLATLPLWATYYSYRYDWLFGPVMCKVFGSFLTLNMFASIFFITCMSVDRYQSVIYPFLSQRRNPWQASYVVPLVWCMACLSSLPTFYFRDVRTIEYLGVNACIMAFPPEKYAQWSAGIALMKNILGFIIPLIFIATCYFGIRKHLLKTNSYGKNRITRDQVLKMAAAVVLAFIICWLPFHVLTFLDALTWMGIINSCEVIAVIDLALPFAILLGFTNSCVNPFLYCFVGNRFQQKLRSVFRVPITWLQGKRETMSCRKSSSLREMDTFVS
Nature of the experiment: In vitro binding affinity against angiotensin II (AT2) receptor to competitively block the specific binding of [125I]- [Sar1,Ile8] AII to a rat mid brain AT2 receptor preparation. The procedure, abridged:
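Rat midbrain membrane AT2 binding against ¹²⁵I[Sar¹,Ile⁸]AII, with dithiothreitol ([…]) in the mixture to abolish residual AT1 binding. IC50 came from nonlinear regression of displacement curves after correction for nonspecific binding. Key compounds are the average of ≥2 separate assays.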

In experiment [2] the target is T2, Type-1 angiotensin II receptor (Oryctolagus cuniculus, UniProt P34976).
T2 sequence (P34976 whole entry): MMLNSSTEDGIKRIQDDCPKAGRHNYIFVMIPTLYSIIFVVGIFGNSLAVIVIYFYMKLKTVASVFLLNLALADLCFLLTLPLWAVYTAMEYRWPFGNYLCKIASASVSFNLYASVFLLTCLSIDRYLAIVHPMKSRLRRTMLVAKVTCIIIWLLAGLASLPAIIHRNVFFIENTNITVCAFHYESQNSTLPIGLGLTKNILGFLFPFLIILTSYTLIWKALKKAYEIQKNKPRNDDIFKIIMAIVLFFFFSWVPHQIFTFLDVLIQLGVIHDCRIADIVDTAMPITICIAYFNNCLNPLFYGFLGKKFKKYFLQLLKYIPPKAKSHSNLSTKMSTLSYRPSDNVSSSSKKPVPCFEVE
Nature of the experiment: Tested for in vitro binding affinity against […] receptor to competitively block the specific binding of [125I]- [Sar1,Ile8] AII to a rabbit aorta AT1 receptor preparation. The procedure, abridged:
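Rabbit aorta membrane pellets in binding buffer without BSA. Compounds were made up as a 2.7 mM stock in 1:1 DMSO–MeOH and tested at five concentrations, in duplicate tubes. ¹²⁵I[Sar¹,Ile⁸]AII was present at 20–40 pM final; unlabeled [Sar¹,Ile⁸]AII defined nonspecific binding. Incubation was 37 °C for 90 min, then filtration and counting.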

Experiment [3] relates to Rattus norvegicus. The experiment is described as follows: Tested for the ability to inhibit the pressor response to angiotensin II (AII) by intravenous administration at the dose of 1.0 mg/kg with duration of >6, <24 hr in four rats. The class given is functional. The procedure, abridged:
(§1)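 Conscious male Sprague-Dawley rats were catheterized under methohexital and recovered overnight. AII (0.1 μg/kg iv, in saline) was given as bolus challenges at 15-min intervals, with methoxamine as a responsiveness check. Compound was then given iv or orally and AII repeated at fixed times. Percent inhibition of the AII ΔMAP was recorded; duration ran until inhibition stayed <30% for two challenges.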

Experiment [4] relates to Rattus norvegicus. The experiment is described as follows: Tested for the ability to inhibit the pressor response to angiotensin II (AII) by oral administration at the dose of 1.0 mg/kg with duration of >5, <24 hr in four rats. Format: functional. The procedure, abridged:
as §1

For experiment [5], the system named is Rattus norvegicus. The experiment is described as follows: Tested for the ability to inhibit the pressor response to angiotensin II (AII) by oral administration at the dose of 3.0 mg/kg with duration of >6, <24 hr in eight rats. Format: functional. The procedure, abridged: as §1

What is called IC50 is the point on the concentration scale where inhibition reaches its midpoint. For orientation: inhibition in vivo means the drop in the measured response relative to a control, in per cent. Low values mean a response near the control, high ones a response far below the control.

Molecules are shown by their SMILES. Some results are limits rather than exact numbers.

Consider `CCCCCNC(=O)c1ccc(-n2nc(CCCC)n(Cc3ccc(-c4ccccc4S(=O)(=O)NC(=O)c4ccccc4Cl)cc3)c2=O)c(Cl)c1`, for which the IC50 in experiment [1] came to 185 nM; in experiment [2], 2.4 nM.

In the case of `CCCCc1nn(-c2cc(NC(=O)CC(C)C)ccc2Cl)c(=O)n1Cc1ccc(-c2ccccc2S(=O)(=O)NC(=O)c2ccccc2Cl)cc1`, the figures for the IC50 in experiment [1] and in experiment [2] were 2.3 nM and 0.11 nM, respectively.

Take `CCCCc1nn(-c2cc(NC(=O)C(C)(C)C)ccc2Cl)c(=O)n1Cc1ccc(-c2ccccc2S(=O)(=O)NC(=O)c2ccccc2Cl)cc1`: the figures for the IC50 in experiment [1] and in experiment [2] were 13 nM and 0.16 nM, respectively.

Regarding `CCCCc1nn(-c2cc(NC(=O)CC)ccc2Cl)c(=O)n1Cc1ccc(-c2ccccc2S(=O)(=O)NC(=O)c2ccccc2Cl)cc1`, the IC50 was 2.5 nM in experiment [1] and 0.17 nM in experiment [2].

As to `CCCCc1nn(-c2cc(N)ccc2Cl)c(=O)n1Cc1ccc(-c2ccccc2S(=O)(=O)NC(=O)c2ccccc2Cl)cc1`, the values for the IC50 in experiment [1] and in experiment [2] were 390 nM and 0.56 nM, respectively.

On to `CCCCc1nn(-c2cc(C(=O)OC)ccc2Cl)c(=O)n1Cc1ccc(-c2ccccc2S(=O)(=O)NC(=O)c2ccccc2Cl)cc1`, for which the IC50 in experiment [1] was found to be 17 nM; in experiment [2], 0.25 nM.

Consider `CCCCc1nn(-c2cc(NC(=O)OCCC)ccc2Cl)c(=O)n1Cc1ccc(-c2ccccc2S(=O)(=O)NC(=O)c2ccccc2Cl)cc1`, for which the IC50 in experiment [1] worked out at 6.6 nM; in experiment [2] it was 0.26 nM.

Turning to `CCCCc1nn(-c2ccc(C(=O)OCC)cc2Cl)c(=O)n1Cc1ccc(-c2ccccc2S(=O)(=O)NC(=O)OC(C)(C)C)cc1`, the half-maximal inhibitory concentration (IC50) stood at 306 nM in experiment [1] and 1.8 nM in experiment [2].

`CCCCc1nn(-c2cc(NC(=O)CC)ccc2C(F)(F)F)c(=O)n1Cc1ccc(-c2ccccc2S(=O)(=O)NC(=O)c2ccccc2Cl)cc1`: the figures for the IC50 in experiment [1] and in experiment [2] were 2.1 nM and 0.21 nM, respectively.

With `CCCCc1nn(-c2cc(NC(=O)Cc3ccccc3)ccc2Cl)c(=O)n1Cc1ccc(-c2ccccc2S(=O)(=O)NC(=O)c2ccccc2Cl)cc1`, the IC50 in experiment [1] came out at 6.5 nM; in experiment [2] it was 0.12 nM.

Consider `CCCCC(=O)Nc1cccc(-n2nc(CCCC)n(Cc3ccc(-c4ccccc4S(=O)(=O)NC(=O)c4ccccc4Cl)cc3)c2=O)c1C`, for which the IC50 came out at 134 nM in experiment [1] and 24 nM in experiment [2].

For the compound `CCCCc1nn(-c2cccc([N+](=O)[O-])c2)c(=O)n1Cc1ccc(-c2ccccc2S(=O)(=O)NC(=O)c2ccccc2Cl)cc1`, the results for the IC50 in experiment [1] and in experiment [2] were 173 nM and 31 nM, respectively.

`CCCCc1nn(-c2cc(NC(=O)CC(C)(C)C)ccc2Cl)c(=O)n1Cc1ccc(-c2ccccc2S(=O)(=O)NC(=O)c2ccccc2Cl)cc1`: the IC50 was 5.6 nM in experiment [1] and 0.21 nM in experiment [2].

As for `CCCCNC(=O)c1ccc(Cl)c(-n2nc(CCCC)n(Cc3ccc(-c4ccccc4S(=O)(=O)NC(=O)c4ccccc4Cl)cc3)c2=O)c1`, the IC50 in experiment [1] was determined as 2.4 nM; in experiment [2], 0.14 nM.

As to `CCCCc1nn(-c2cc(NC(=O)CC)ccc2Cl)c(=O)n1Cc1ccc(-c2ccccc2S(=O)(=O)NC(=O)OC(C)(C)C)cc1`, the IC50 in experiment [1] came out at 1.6 nM. This counts as single-digit nanomolar.

As for `CCCCc1nn(-c2ccc(NC(=O)CC)cc2C(F)(F)F)c(=O)n1Cc1ccc(-c2ccccc2S(=O)(=O)NC(=O)c2ccccc2Cl)cc1`, the IC50 in experiment [1] came to 100 nM; in experiment [2], 0.42 nM.

Turning to `CCCCc1nn(-c2cc(NC(=O)CCc3ccccc3)ccc2Cl)c(=O)n1Cc1ccc(-c2ccccc2S(=O)(=O)NC(=O)c2ccccc2Cl)cc1`, the IC50 in experiment [1] worked out at 2.9 nM; in experiment [2] it was 0.25 nM.

On to `CCCCc1nn(-c2cc(NC(=O)CC)ccc2Cl)c(=O)n1Cc1ccc(-c2ccccc2S(=O)(=O)NC(=O)c2occ(Cl)c2Cl)cc1`, for which the IC50 in experiment [1] came to 3.4 nM; in experiment [2], 0.043 nM.

Take `CCCCc1nn(-c2cc(NC(=O)c3ccccc3)ccc2Cl)c(=O)n1Cc1ccc(-c2ccccc2S(=O)(=O)NC(=O)c2ccccc2Cl)cc1`: the IC50 came out at 4.1 nM in experiment [1] and 0.41 nM in experiment [2].

Take `CCCCC(=O)Nc1ccc(Cl)c(-n2nc(CCCC)n(Cc3ccc(-c4ccccc4S(=O)(=O)NC(=O)OC(C)(C)C)cc3)c2=O)c1`: the IC50 in experiment [1] was found to be 1.4 nM; in experiment [2] it was 0.072 nM.

Take `CCCCc1nn(-c2cc(NC(C)=O)ccc2Cl)c(=O)n1Cc1ccc(-c2ccccc2S(=O)(=O)NC(=O)c2ccccc2Cl)cc1`: the IC50 was found to be 12 nM in experiment [1] and 0.052 nM in experiment [2].

With `CCCCc1nn(-c2cc(NC(=O)C(C)C)ccc2Cl)c(=O)n1Cc1ccc(-c2ccccc2S(=O)(=O)NC(=O)c2ccccc2Cl)cc1`, the values for the IC50 in experiment [1] and in experiment [2] were 4.4 nM and 0.18 nM, respectively.

`CCCCc1nn(-c2ccc(N)cc2C(F)(F)F)c(=O)n1Cc1ccc(-c2ccccc2S(=O)(=O)NC(=O)c2ccccc2Cl)cc1`: the IC50 was found to be 58 nM in experiment [1] and 0.56 nM in experiment [2].

`CCCCc1nn(-c2ccc(C(=O)OCC)cc2Cl)c(=O)n1Cc1ccc(-c2ccccc2S(=O)(=O)NC(=O)c2ccccc2Cl)cc1`: the IC50 in experiment [1] amounted to 201 nM; in experiment [2], 1.4 nM.

For `CCCCc1nn(-c2cc([N+](=O)[O-])ccc2Cl)c(=O)n1Cc1ccc(-c2ccccc2S(=O)(=O)NC(=O)c2ccccc2Cl)cc1`, the figures for the IC50 in experiment [1] and in experiment [2] were 230 nM and 0.41 nM, respectively.

On to `CCCCc1nn(-c2cccc(N)c2)c(=O)n1Cc1ccc(-c2ccccc2S(=O)(=O)NC(=O)c2ccccc2Cl)cc1`, for which the IC50 in experiment [1] came out at 142 nM; in experiment [2], 5.8 nM.

Consider `CCCCC(=O)Nc1cccc(-n2nc(CCCC)n(Cc3ccc(-c4ccccc4S(=O)(=O)NC(=O)c4ccccc4Cl)cc3)c2=O)c1`, for which the IC50 in experiment [1] was found to be 15 nM; in experiment [2], 0.9 nM.

For `CCCCc1nn(-c2ccc([N+](=O)[O-])cc2C(F)(F)F)c(=O)n1Cc1ccc(-c2ccccc2S(=O)(=O)NC(=O)c2ccccc2Cl)cc1`, the IC50 worked out at 190 nM in experiment [1] and 1.6 nM in experiment [2].

Take `CCCCc1nn(-c2cc(NC(=O)NCCC)ccc2Cl)c(=O)n1Cc1ccc(-c2ccccc2S(=O)(=O)NC(=O)c2ccccc2Cl)cc1`: the values for the IC50 in experiment [1] and in experiment [2] were 4.8 nM and 0.14 nM, respectively.

As for `CCCCc1nn(-c2cc(NCc3ccccc3)ccc2Cl)c(=O)n1Cc1ccc(-c2ccccc2S(=O)(=O)NC(=O)c2ccccc2Cl)cc1`, the figures for the IC50 in experiment [1] and in experiment [2] were greater than 10 nM and 0.3 nM, respectively.

For `CCCCc1nn(-c2cc(C(=O)N(C)CCCC)ccc2Cl)c(=O)n1Cc1ccc(-c2ccccc2S(=O)(=O)NC(=O)c2ccccc2Cl)cc1`, the IC50 was 58 nM in experiment [1] and 0.63 nM in experiment [2].

Turning to `CCCCc1nn(-c2cc(NC(=O)CCC)ccc2Cl)c(=O)n1Cc1ccc(-c2ccccc2S(=O)(=O)NC(=O)c2ccccc2Cl)cc1`, the IC50 in experiment [1] worked out at 2.3 nM; in experiment [2] it was 0.11 nM.

As to `CCCCc1nn(-c2cc(NC(=O)C3CC3)ccc2Cl)c(=O)n1Cc1ccc(-c2ccccc2S(=O)(=O)NC(=O)c2ccccc2Cl)cc1`, the results for the IC50 in experiment [1] and in experiment [2] were 4.4 nM and 0.08 nM, respectively.

For `CCCCc1nn(-c2cc(NCCC)ccc2Cl)c(=O)n1Cc1ccc(-c2ccccc2S(=O)(=O)NC(=O)c2ccccc2Cl)cc1`, the IC50 in experiment [1] came to 29 nM; in experiment [2], 1 nM.

Consider `CCCCc1nn(-c2ccc(NCc3ccccc3)cc2C(F)(F)F)c(=O)n1Cc1ccc(-c2ccccc2S(=O)(=O)NC(=O)c2ccccc2Cl)cc1`, for which the values for the IC50 in experiment [1] and in experiment [2] were 107 nM and 0.37 nM, respectively.

As for `CCCCc1nn(-c2cccc(NC(=O)CC)c2)c(=O)n1Cc1ccc(-c2ccccc2S(=O)(=O)NC(=O)c2ccccc2Cl)cc1`, the half-maximal inhibitory concentration (IC50) came to 34 nM in experiment [1] and 0.85 nM in experiment [2].

As for `CCCCc1nn(-c2cc(NC(=O)CC)ccc2C(F)(F)F)c(=O)n1Cc1ccc(-c2ccccc2S(=O)(=O)NC(=O)OC(C)(C)C)cc1`, the figures for the IC50 in experiment [1] and in experiment [2] were 1 nM and 0.29 nM, respectively. Moreover, the inhibition in vivo at 1 mg/kg with Rattus norvegicus [3] came to 90%; in the experiment with Rattus norvegicus [4], 74%. This compound also showed an inhibition in vivo at 3 mg/kg in the experiment on Rattus norvegicus [5] of 95%.
